Calls of active or inactive are those of the source.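 How the source made its calls, unless noted: active means visually confirmed hit in the image check and inhibition above 20%; inconclusive means visually confirmed hit but inhibition not above 20%; inactive means no visual hit in the image check.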
Columns and labels:
[1] = inhibitors of TNFa-induced NFkB p65 translocation, primary screen, imaging, HUVEC, MLSMR starter and 10KST1 sets (AID 438;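 active means inhibition above 20% together with a positive visual image hit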;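 further: compound added about 3h40 before a 20 min TNFalpha stimulation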;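 on inhibition: signal is the nuclear over cytoplasmic p65 intensity ratio per well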); conditions: HUVEC TNFa-induced p65 nuclear translocation; cell count: measured here: nuclei count (cytotoxicity indicator), at 2.08 µM; inhibition: at 2 µM, stronger effect = higher value, 0% TNFa-plus-vehicle, 100% no-TNFa wells
[2] = reduction of polyQ htt aggregates in cells – imaging, exon1htt(103Q)mCFP cells, high-content imaging, primary screen (AID 483;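 active means visual image review flags a hit and inhibition of aggregation exceeds 20%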;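 further: compound exposure lasted 3 days before fixation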;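 on nuclei count: percent of the per-plate median nuclei count of sample wells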); conditions: exon1htt(103Q)mCFP cell line, aggregate imaging, at 2 µM; inhibition of aggregation: stronger effect = higher value; nuclei count: measured here: cell count, toxicity
[3] = endothelial E-selectin expression blockers – imaging, HUVEC, immunofluorescence, MLSMR starter and 10KST1 sets, primary screen (AID 487); conditions: HUVEC TNFalpha-induced E-selectin immunofluorescence imaging, at 2 µM; inhibition: stronger effect = higher value; nuclei count: measured here: cell number, toxicity;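 on inhibition: signal is fraction of cell area covered by stained E-selectin grains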;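 on nuclei count: 100% = median nuclei count of all wells on the same plate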
[4] = molecular target: Voltage-gated potassium channel subunit beta-2 (Rattus norvegicus) (UniProt P62483); assay: inhibitors of rat Kvbeta2 reductase activity – biochemical, NADPH fluorescence, primary screen (AID 622;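 active means fluorescence slope higher than the sample average by over 3 SD, cut at about -0.22 in these data, passing the limit was not always enough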;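 further: slope of raw intensity against log time taken from 70 to 1610 s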); conditions: recombinant KvBeta, 4-cyanobenzaldehyde reduction, at 10 µM, stronger effect = higher value
[5] = molecular target: Voltage-gated potassium channel subunit beta-2 (Rattus norvegicus) (UniProt P62483); assay: enhancers of rat Kvbeta2 NADPH turnover – biochemical, NADPH fluorescence, primary screen (AID 623;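 active means NADPH fluorescence slope more negative than the mean of all samples by about 3 SD, 99.7% confidence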;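 further: fluorescence intensity change per second fitted from 20 to 320 s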); conditions: Recombinant KvBeta, NADPH fluorescence decrease slope, 10 min; at 10 µM; stronger effect = lower value
[6] = molecular target: Muscarinic acetylcholine receptor M4 (Homo sapiens) (UniProt P08173); assay: M4-linked GIRK flux change, two-sided – cell-based, HEK293 M4/GIRK, thallium flux, BTC-AM, M4 allosteric agonist project, primary screen (AID 625;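 active means fluorescence slope after compound addition differing from the mean of all tested samples at 99.7% confidence, mostly higher but some lower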;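 further: thallium influx through GIRK channels coupled to M4 in HEK293 cells with BTC-AM dye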); conditions: at 10 µM, actives lie on both sides
How it was run: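 Material: HEK293 cells with M4 receptor and GIRK channels; Times: cells overnight at 37 °C, BTC-AM loading 1 h, reads 2 min total; Technique: kinetic BTC-AM fluorescence sampled at 1 Hz, 10 s pre-addition baseline; Read-out basis: slope over 15–24 s of trace normalized to starting intensity; Controls: carbachol positive, DMSO negative.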

[7] = blockers of RIG-like receptor reporter activation – cell-based, Sendai virus stimulus, luciferase, 10K MLSCN set, TLR/RLR signaling modifier project, primary screen (AID 602276;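 active means inhibition at or above 50% at 10 µM; inactive means inhibition below 50%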;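 further: firefly luciferase from ISG56 promoter only with Renilla not read in this screen; 0% = Sendai virus plus DMSO and 100% = medium plus DMSO without virus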); conditions: HEK293 RL24 IRF3 luciferase reporter, at 10 µM, stronger effect = higher value
[8] = TLR3 IRF3 reporter activation blockers – cell-based, poly I:C stimulus, luciferase, 10K MLSCN set, primary screen (AID 602277;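 active means inhibition of the reporter signal at or above 50%; inactive means inhibition below 50%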); conditions: HEK293-TLR3 RL24 IRF3 luciferase reporter, at 10 µM, stronger effect = higher value

Sequence of Voltage-gated potassium channel subunit beta-2 (Rattus norvegicus) (P62483 whole entry, looked up): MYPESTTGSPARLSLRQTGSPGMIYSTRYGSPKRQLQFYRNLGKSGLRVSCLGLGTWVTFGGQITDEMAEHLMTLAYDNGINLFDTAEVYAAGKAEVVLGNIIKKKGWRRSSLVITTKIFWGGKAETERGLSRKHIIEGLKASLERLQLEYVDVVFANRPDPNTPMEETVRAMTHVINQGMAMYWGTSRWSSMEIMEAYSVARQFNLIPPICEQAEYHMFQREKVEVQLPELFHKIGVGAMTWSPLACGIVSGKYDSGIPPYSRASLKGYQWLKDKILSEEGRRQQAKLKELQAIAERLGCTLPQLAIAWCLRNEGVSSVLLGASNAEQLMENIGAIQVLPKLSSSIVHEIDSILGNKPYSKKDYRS
Sequence of Muscarinic acetylcholine receptor M4 (Homo sapiens) (P08173 whole entry, looked up): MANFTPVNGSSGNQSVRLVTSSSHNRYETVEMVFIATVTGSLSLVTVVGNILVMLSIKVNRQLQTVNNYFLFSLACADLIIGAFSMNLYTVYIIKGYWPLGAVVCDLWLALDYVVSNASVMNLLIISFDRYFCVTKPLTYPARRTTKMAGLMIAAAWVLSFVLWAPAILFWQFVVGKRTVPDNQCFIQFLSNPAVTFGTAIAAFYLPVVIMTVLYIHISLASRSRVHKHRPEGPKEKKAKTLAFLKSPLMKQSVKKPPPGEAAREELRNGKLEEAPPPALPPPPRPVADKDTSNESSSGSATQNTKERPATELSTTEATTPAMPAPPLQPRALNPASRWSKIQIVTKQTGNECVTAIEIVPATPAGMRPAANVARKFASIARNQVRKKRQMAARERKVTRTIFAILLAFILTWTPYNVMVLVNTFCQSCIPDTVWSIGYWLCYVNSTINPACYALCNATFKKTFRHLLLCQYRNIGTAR

Structure (SMILES)	cell count [1]	inhibition [1]	inhibition of aggregation [2]	nuclei count [2] [%]	inhibition [3]	nuclei count [3] [%]	fluorescence slope [4]	NADPH fluorescence slope [5]	fluorescence slope [6]	inhibition [7]	inhibition [8]
CC1CCN(S(=O)(=O)c2ccc(NC(=O)CSc3nnnn3C)cc2)CC1	289	-5.4% (inactive)	-4.7% (inactive)	107	-1.6% (inactive)	91.8	-0.411 (inactive)	-3.1e-05 (inactive)	0.00682 (inactive)	10.9% (inactive)	20.7% (inactive)
COc1ccccc1NC(=O)c1nnn(CC(=O)Nc2ccccc2)c1N	234	-4.4% (inactive)	-30.9% (inactive)	95.9	-9.9% (inactive)	103	-0.416 (inactive)	5.5e-05 (inactive)	0.00673 (inactive)	9.85% (inactive)	23.6% (inactive)
CCOCCCNC(=O)c1ccc2c(c1)ncn2C1CCCC1	573	-4.8% (inactive)	-5.5% (inactive)	100	-12% (inactive)	94.4	-0.495 (inactive)	4.4e-05 (inactive)	0.00159 (inactive)	-12.4% (inactive)	-122% (inactive)
CCOC(=O)CSc1nc(C)c(C(=O)OCC)s1	392	4% (inactive)	-6.8% (inactive)	106	-18.1% (inactive)	137	-0.556 (inactive)	-1.9e-05 (inactive)	0.00612 (inactive)	7.74% (inactive)	15.6% (inactive)
COC(=O)Nc1ccc(S(=O)(=O)N(C)CC(F)(F)C(F)F)cc1	642	-11.1% (inactive)	-5.6% (inactive)	114	-57.5% (inactive)	86.7	-0.568 (inactive)	3.2e-05 (inactive)	0.00406 (inactive)	12% (inactive)	13.7% (inactive)
Cc1cc2oc(C(=O)NC3CCS(=O)(=O)C3)c(C)c2cc1C (stereo not drawn)	328	5.6% (inactive)	-2.9% (inactive)	97	-75.1% (inactive)	118	-0.576 (inactive)	-3.1e-05 (inactive)	0.00365 (inactive)	9.17% (inactive)	-12% (inactive)
CCCn1c(N2CCN(CC(=O)Nc3ccc4c(c3)OCCO4)CC2)nc2ccccc21	411	-11% (inactive)	1.8% (inactive)	103	-98.9% (inactive)	74.4	-0.526 (inactive)	-0.000207 (inactive)	0.00376 (inactive)	4.25% (inactive)	20.1% (inactive)
N#CC1=C(N)Oc2n[nH]c(-c3cccs3)c2C1c1cccs1 (stereo not drawn)	562	-15.3% (inactive)	4.7% (inactive)	99.1	-80.1% (inactive)	113	-0.396 (inactive)	-1.8e-05 (inactive)	0.00605 (inactive)	13.4% (inactive)	17.8% (inactive)
COc1ccc(Cc2nnc3n2N=C(c2cc4ccccc4o2)CS3)cc1OC	378	-16.3% (inactive)	40.2% (active)	43.3	38.3% (inactive)	51.6	-0.346 (inactive)	-7.6e-05 (inactive)	0.00468 (inactive)	11.3% (inactive)	26% (inactive)
CCOC(=O)CCCn1nc(C)n2c(cc3sccc32)c1=O	563	-3.2% (inactive)	-1.6% (inactive)	119	-28.3% (inactive)	119	-0.406 (inactive)	8.7e-05 (inactive)	0.00716 (inactive)	-11.6% (inactive)	-28.8% (inactive)
COc1ccc(-c2noc(CCC(=O)NCCCN3CCC(Cc4ccccc4)CC3)n2)cc1	335	7.8% (inactive)	2% (inactive)	94	-46.3% (inactive)	108	-0.547 (inactive)	-2.4e-05 (inactive)	0.00434 (inactive)	3.44% (inactive)	-1.77% (inactive)
CCn1c(=O)cc(SCC(=O)N2CCN(C3CCCCC3)CC2)c2ccccc21	417	-5.2% (inactive)	-6.7% (inactive)	131	-69.8% (inactive)	108	-0.565 (inactive)	1.7e-06 (inactive)	0.0055 (inactive)	8.4% (inactive)	65.5% (active)
CCn1c(=O)cc(SCC(=O)N2CCOCC2)c2ccccc21	460	-1.2% (inactive)	0.4% (inactive)	115	-69.7% (inactive)	120	-0.549 (inactive)	-2.4e-05 (inactive)	0.00553 (inactive)	75.8% (active)	51.3% (active)

— PubChem BioAssay
